Results reported in ChEMBL document CHEMBL1671691 (Antimicrob Agents Chemother, 2010).

System: Influenza A virus
Experiment: Antiviral activity against adamantane-, oseltamivir-, zanamivir-susceptible Influenza A virus (A/Georgia/17/2006(H1N1)) infected in MDCK cells assessed as inhibition of viral replication after 3 days by microscopic analysis using crystal violet stain
Format: functional, organism-based
Settings: 72 h
In short: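 Confluent MDCK-ATCC monolayers infected with virus diluted to give 15–45 plaques/well. Adsorption 1 h at 37°C without drug, then washed. Overlaid with 0.8% agarose in MEM containing drug plus TPCK-trypsin: 3 μg/ml for seasonal viruses, 2 μg/ml for 2009 A(H1N1). Incubated 3 days at 37°C, 5% CO2. Ethanol-fixed, crystal violet-stained, plaques counted. EC50 by curve fit; duplicates on three occasions, mean ± SD.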

For `NC(=O)c1ncn([C@@H]2O[C@H](CO)[C@@H](O)[C@H]2O)n1` [RIBAVIRIN], the EC50 was 4.92 µM.
